Reference: ChEMBL document CHEMBL3393033, “6-(Azaindol-2-yl)pyridine-3-sulfonamides as potent and selective inhibitors targeting hepatitis C virus NS4B” (Bioorg Med Chem Lett, 2015)
Activity calls are given as the source filed them. The rule behind the calls is not given here.

Tests used:
Hepatitis C virus [1] = assay: Antiviral activity against genotype 1b Hepatitis C virus bicistronic replicon Con1 infected in human HuH7 cells after 3 days by RT-PCR analysis; format: functional, cell-based, Hepacivirus hominis; settings: genotype 1b Con1, Huh-7, 72 h
Procedure, shortened: (§1)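 Huh7 cells carrying a genotype 1b (Con1) bicistronic HCV replicon seeded at 5000 cells/well. Compound added at a final DMSO concentration of 0.5%, then incubated at 37°C for 3 days. Replicon RNA, and GAPDH RNA as the endogenous selectivity control, quantified by real-time RT-PCR. Values are the average of at least two independent determinations.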

[2] = AUC (0 to 6 hrs) in Sprague-Dawley rat plasma at 10 mg/kg, po administered as single dose by LC-MS/MS analysis; format: ADME, organism-based; set-up: time < 6 hr, dose 10 mg/kg, route oral
Procedure, shortened: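 Male Sprague Dawley rats (n = 2) were dosed once orally at 10 mg/kg. Compound was lyophilized from acetonitrile/water (1:1) and given as a suspension in 0.4% hydroxypropyl methylcellulose. Plasma was sampled at 30 min and at 1, 2, 3, 4 and 6 h post-dose for LC-MS/MS. AUC is over 0–6 h.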

[3] = AUC (0 to 24 hrs) in dog plasma at 2 mg/kg, po by LC-MS/MS analysis; format: ADME, organism-based, Canis lupus familiaris; set-up: time < 24 hr, dose 2 mg/kg, route oral
Procedure, shortened: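 Male beagle dogs (n = 2) were dosed orally at 2 mg/kg. Compound was lyophilized from acetonitrile/water (1:1) and given as a suspension in 0.4% hydroxypropyl methylcellulose. Plasma was collected at 30 min and at 1, 2, 4, 8 and 24 h for LC-MS/MS.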

[4] = AUC (0 to 24 hrs) in monkey at 3 mg/kg, po by LC-MS/MS analysis; settings: cynomolgus monkey, plasma
[5] = Toxicity in human HuH7 cells infected with genotype 1b Hepatitis C virus bicistronic replicon Con1 assessed as reduction in GAPDH RNA after 3 days by RT-PCR analysis; format: cell-based, Huh-7; procedure, shortened: as §1
[6] = Ratio of drug level in liver to plasma Sprague-Dawley rat plasma at 10 mg/kg, po administered as single dose by LC-MS/MS analysis; format: ADME, organism-based; set-up: dose 10 mg/kg, route oral
Procedure, shortened: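 Male Sprague Dawley rats (n = 2) received 10 mg/kg orally as a suspension in 0.4% hydroxypropyl methylcellulose, after lyophilization from acetonitrile/water (1:1). Liver and plasma concentrations were measured at 6 h post-dose by LC-MS/MS and expressed as a liver/plasma ratio.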

[7] = Ratio of plasma concentration in po dosed monkey at 8 hrs to EC50 for genotype 1b Hepatitis C virus bicistronic replicon Con1 infected in human Huh7 cells; format: ADME, organism-based, Huh-7; settings: in vivo
Procedure, shortened: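 Monkeys: male cynomolgus (n = 2) dosed orally at 3 mg/kg as a suspension in 0.4% hydroxypropyl methylcellulose. Plasma level at 8 h post-dose was measured by LC-MS/MS and expressed relative to the replicon 1b EC₅₀.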

[8] = Ratio of plasma concentration in Sprague-Dawley rat at 10 mg/kg, po administered as single dose after 6 hrs to EC50 for genotype 1b Hepatitis C virus bicistronic replicon Con1 infected in human HuH7 cells; format: ADME, organism-based, Huh-7; set-up: dose 10 mg/kg, route oral; settings: in vivo
Procedure, shortened: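 Male Sprague Dawley rats (n = 2) received a single 10 mg/kg oral dose in 0.4% hydroxypropyl methylcellulose suspension. Plasma concentration at 6 h post-dose was measured by LC-MS/MS and divided by the Con1 1b replicon EC₅₀ from the Huh7 RT-PCR assay.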

[9] = Ratio of plasma concentration in po dosed dog at 8 hrs to EC50 for genotype 1b Hepatitis C virus bicistronic replicon Con1 infected in human Huh7 cells; format: ADME, organism-based, Huh-7; settings: in vivo
Procedure, shortened: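 Dogs: male beagles (n = 2) dosed orally at 2 mg/kg as a suspension in 0.4% hydroxypropyl methylcellulose. Plasma concentration at 8 h post-dose was measured by LC-MS/MS and divided by the replicon 1b EC₅₀.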

Hepacivirus hominis [10] = assay: Inhibition of Hepatitis C virus NS5B polymerase up to 10000 nM
Hepatitis C virus [11] = assay: Antiviral activity against HCV genotype 1b Con1 replicon cells expressing NS4B F98C mutant grown under serial passage in presence of 1x to 30x EC90 level of compound assessed as reduction in replicon RNA levels relative to wild type HCV genotype 1b Con1; format: functional, Hepacivirus hominis
Hepacivirus hominis [12] = assay: Inhibition of Hepatitis C virus NS3 protease up to 10000 nM
Hepatitis C virus [13] = assay: Antiviral activity against HCV genotype 1b Con1 replicon cells expressing NS4B V105M mutant grown under serial passage in presence of 1x to 30x EC90 level of compound assessed as reduction in replicon RNA levels relative to wild type HCV genotype 1b Con1; format: functional, Hepacivirus hominis

Row | Structure (SMILES) | EC50 (Hepatitis C virus [1]) | AUC(0-t) at 6 h [2] | IC50 at 3 days [5] | Kp [6] | Ratio [8] | other results
1 | Cc1cnc2c(c1)c(C#N)c(-c1ccc(S(=O)(=O)N[C@@H](C)C(F)(F)F)cn1)n2C1CCC1 | 13 nM | 6.92 µM·h | > 10000 nM | 9 | 55 | AUC(0-t) at 24 h [3]: 5.67 µM·h; AUC(0-t) at 24 h [4]: 0.641 µM·h; Ratio [7]: 1; Ratio [9]: 14
2 | COc1ncc2c(C#N)c(-c3ccc(S(=O)(=O)N[C@@H](C)C(F)(F)F)cn3)n(C3CCC3)c2n1 | 240 nM |  | > 10000 nM |  |  | 
3 | Cc1cnc2c(c1)c(C#N)c(-c1ncc(S(=O)(=O)N[C@@H](C)C(F)(F)F)cn1)n2C1CCC1 | 160 nM |  | > 10000 nM |  |  | 
4 | C[C@H](NS(=O)(=O)c1ccc(-c2c(C#N)c3cc(Cl)ncc3n2C2CCC2)nc1)C(F)(F)F | 530 nM |  | > 10000 nM |  |  | 
5 | C[C@H](NS(=O)(=O)c1ccc(-c2c(C#N)c3cc(C4CC4)cnc3n2C2CCC2)nc1)C(F)(F)F | 40 nM | 10.2 µM·h | > 10000 nM | 11 | 32 | 
6 | COc1ccc2c(C#N)c(-c3ccc(S(=O)(=O)N[C@@H](C)C(F)(F)F)cn3)n(C3CCC3)c2n1 | 960 nM |  | 9700 nM |  |  | 
7 | C[C@H](NS(=O)(=O)c1ccc(-c2c(C#N)c3cc(Cl)cnc3n2CC2CC2)nc1)C(F)(F)F | 39 nM |  | > 10000 nM |  |  | 
8 | C[C@H](NS(=O)(=O)c1ccc(-c2c(C#N)c3cc(OC(F)F)cnc3n2C2CCC2)nc1)C(F)(F)F | 50 nM | 9.37 µM·h | > 10000 nM | 7 | 36 | 
9 | COc1cnc2c(c1)c(C#N)c(-c1ccc(S(=O)(=O)N[C@@H](C)C(F)(F)F)cn1)n2C1CCCC1 | 150 nM |  | > 10000 nM |  |  | 
10 | C[C@H](NS(=O)(=O)c1ccc(-c2c(C#N)c3cc(F)cnc3n2C2CCC2)nc1)C(F)(F)F | 46 nM | 8.78 µM·h | > 10000 nM | 6 | 23 | 
11 | C[C@H](NS(=O)(=O)c1ccc(-c2c(C#N)c3cccnc3n2C2CCC2)nc1)C(F)(F)F | 217 nM |  | > 10000 nM |  |  | 
12 | Cc1cc2c(C#N)c(-c3ccc(S(=O)(=O)N[C@@H](C)C(F)(F)F)cn3)n(C3CCC3)c2cn1 | 1400 nM |  | > 10000 nM |  |  | 
13 | COc1cnc2c(c1)c(C#N)c(-c1ccc(S(=O)(=O)N[C@@H](C)C(F)(F)F)cn1)n2C1CCC1 | 27 nM | 7.61 µM·h | > 9000 nM | 14 | 30 | inhibition (Hepacivirus hominis [10]): inactive; fold change (FC) (Hepatitis C virus [11]): 25; AUC(0-t) at 24 h [3]: 4.18 µM·h; AUC(0-t) at 24 h [4]: 2.28 µM·h; Ratio [7]: 4; inhibition (Hepacivirus hominis [12]): inactive; fold change (FC) (Hepatitis C virus [13]): 17; Ratio [9]: 6
14 | C[C@H](NS(=O)(=O)c1ccc(-c2c(C#N)c3cc(Cl)cnc3n2C2CCC2)nc1)C(F)(F)F | 17 nM | 2.39 µM·h | > 10000 nM | 23 | 22 | AUC(0-t) at 24 h [3]: 4.08 µM·h; AUC(0-t) at 24 h [4]: 1.03 µM·h; Ratio [7]: 2; Ratio [9]: 12
15 | C[C@H](NS(=O)(=O)c1ccc(-c2c(C#N)c3ncc(Cl)cc3n2C2CCC2)nc1)C(F)(F)F | 94 nM |  | 2500 nM |  |  | 
16 | CCOc1cnc2c(c1)c(C#N)c(-c1ccc(S(=O)(=O)N[C@@H](C)C(F)(F)F)cn1)n2C1CCC1 | 200 nM |  | > 10000 nM |  |  | 
17 | C[C@H](NS(=O)(=O)c1ccc(-c2c(C#N)c3cc(C(F)(F)F)cnc3n2C2CCC2)nc1)C(F)(F)F | 2 nM | 5.83 µM·h | > 10000 nM | 44 | 503 | AUC(0-t) at 24 h [3]: 8.16 µM·h; AUC(0-t) at 24 h [4]: 5.44 µM·h; Ratio [7]: 105; Ratio [9]: 125
18 | Cc1ccc2c(C#N)c(-c3ccc(S(=O)(=O)N[C@@H](C)C(F)(F)F)cn3)n(C3CCC3)c2n1 | 87 nM |  | > 10000 nM |  |  | 
19 | Cc1cnc2c(c1)c(C#N)c(-c1ccc(S(=O)(=O)N[C@@H](C)C(F)(F)F)cc1)n2C1CCC1 | 87 nM |  | > 10000 nM |  |  | 
20 | Cc1cc2c(cn1)c(C#N)c(-c1ccc(S(=O)(=O)N[C@@H](C)C(F)(F)F)cn1)n2C1CCC1 | 230 nM |  | > 10000 nM |  |  | 
21 | C[C@H](NS(=O)(=O)c1ccc(-c2c(C#N)c3cc(Cl)cnc3n2C2CCCC2)nc1)C(F)(F)F | 27 nM | 6.84 µM·h | > 10000 nM | 19 | 40 | AUC(0-t) at 24 h [3]: 2.07 µM·h; AUC(0-t) at 24 h [4]: 0.29 µM·h; Ratio [7]: 0.3; Ratio [9]: 2
22 | Cc1cnc2c(C#N)c(-c3ccc(S(=O)(=O)N[C@@H](C)C(F)(F)F)cn3)n(C3CCC3)c2c1 | 119 nM |  | > 10000 nM |  |  | 
23 | C[C@H](NS(=O)(=O)c1ccc(-c2c(C#N)c3ccc(Cl)nc3n2C2CCC2)nc1)C(F)(F)F | 700 nM |  | 6300 nM |  |  | 
24 | CCc1cnc2c(c1)c(C#N)c(-c1ccc(S(=O)(=O)N[C@@H](C)C(F)(F)F)cn1)n2C1CCC1 | 15 nM | 2.63 µM·h | > 5160 nM | 13 | 27 | 
25 | CCCOc1cnc2c(c1)c(C#N)c(-c1ccc(S(=O)(=O)N[C@@H](C)C(F)(F)F)cn1)n2C1CCC1 | 2150 nM |  | > 10000 nM |  |  | 
26 | C[C@H](NS(=O)(=O)c1ccc(-c2c(C#N)c3cnc(Cl)cc3n2C2CCC2)nc1)C(F)(F)F | 260 nM |  | 1310 nM |  |  | 
27 | C[C@H](NS(=O)(=O)c1ccc(-c2c(C#N)c3cnc(OC(F)F)nc3n2C2CCC2)nc1)C(F)(F)F | 970 nM |  | > 10000 nM |  |  | 
28 | CC(C)Oc1cnc2c(c1)c(C#N)c(-c1ccc(S(=O)(=O)N[C@@H](C)C(F)(F)F)cn1)n2C1CCC1 | 7600 nM |  | > 10000 nM |  |  | 
29 | COc1cnc2c(c1)c(C#N)c(-c1ccc(S(=O)(=O)N[C@@H](C)C(F)(F)F)cn1)n2CC1CC1 | 300 nM |  | 7900 nM |  |  | 
